≈ marks a conversion by molar mass, not a printed value.
Key:
[1] = target: T1, Rap guanine nucleotide exchange factor 4 (Mus musculus, UniProt Q9EQZ6); experiment: Displacement of 8-NBD-cAMP from mouse recombinant EPAC2 by fluorescence assay
T1 sequence (Q9EQZ6 whole entry): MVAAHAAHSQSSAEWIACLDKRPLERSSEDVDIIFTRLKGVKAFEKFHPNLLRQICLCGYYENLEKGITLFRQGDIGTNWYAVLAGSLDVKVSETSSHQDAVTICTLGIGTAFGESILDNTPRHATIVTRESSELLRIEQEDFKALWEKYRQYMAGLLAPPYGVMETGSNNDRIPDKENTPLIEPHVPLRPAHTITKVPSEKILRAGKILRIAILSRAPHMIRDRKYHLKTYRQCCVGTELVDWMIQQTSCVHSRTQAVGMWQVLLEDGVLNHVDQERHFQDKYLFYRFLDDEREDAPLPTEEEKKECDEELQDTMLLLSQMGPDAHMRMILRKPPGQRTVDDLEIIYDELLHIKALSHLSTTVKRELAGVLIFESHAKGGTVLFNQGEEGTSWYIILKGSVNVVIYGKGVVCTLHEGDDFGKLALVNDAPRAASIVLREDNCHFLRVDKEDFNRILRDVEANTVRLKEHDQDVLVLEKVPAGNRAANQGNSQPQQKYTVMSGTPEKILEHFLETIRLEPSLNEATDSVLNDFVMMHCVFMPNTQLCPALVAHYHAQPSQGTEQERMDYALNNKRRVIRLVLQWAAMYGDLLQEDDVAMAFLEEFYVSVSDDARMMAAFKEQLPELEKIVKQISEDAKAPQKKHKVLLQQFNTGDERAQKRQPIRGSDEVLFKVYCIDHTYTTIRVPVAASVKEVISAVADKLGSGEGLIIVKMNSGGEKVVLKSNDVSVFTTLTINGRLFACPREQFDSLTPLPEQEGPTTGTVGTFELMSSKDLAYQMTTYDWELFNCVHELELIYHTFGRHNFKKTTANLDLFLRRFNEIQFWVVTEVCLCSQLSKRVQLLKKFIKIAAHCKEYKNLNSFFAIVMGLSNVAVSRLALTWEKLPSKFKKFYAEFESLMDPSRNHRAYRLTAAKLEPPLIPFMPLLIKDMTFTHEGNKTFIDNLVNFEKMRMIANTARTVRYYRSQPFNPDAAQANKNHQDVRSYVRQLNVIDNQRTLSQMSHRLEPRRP

[2] = target: T2, Rap guanine nucleotide exchange factor 4 (Mus musculus) (UniProt Q9EQZ6); experiment: Ratio of cAMP IC50 to compound IC50 for displacement of 8-NBD-cAMP from mouse recombinant EPAC2 by fluorescence assay
T2 sequence (whole entry): T1 sequence (Q9EQZ6 whole entry)

[3] = target: T3, Rap guanine nucleotide exchange factor 3 (Homo sapiens, UniProt O95398); experiment: Antagonist activity at human recombinant EPAC1 assessed as inhibition of Rap1b-bGDP exchange activity
T3 sequence (O95398 whole entry): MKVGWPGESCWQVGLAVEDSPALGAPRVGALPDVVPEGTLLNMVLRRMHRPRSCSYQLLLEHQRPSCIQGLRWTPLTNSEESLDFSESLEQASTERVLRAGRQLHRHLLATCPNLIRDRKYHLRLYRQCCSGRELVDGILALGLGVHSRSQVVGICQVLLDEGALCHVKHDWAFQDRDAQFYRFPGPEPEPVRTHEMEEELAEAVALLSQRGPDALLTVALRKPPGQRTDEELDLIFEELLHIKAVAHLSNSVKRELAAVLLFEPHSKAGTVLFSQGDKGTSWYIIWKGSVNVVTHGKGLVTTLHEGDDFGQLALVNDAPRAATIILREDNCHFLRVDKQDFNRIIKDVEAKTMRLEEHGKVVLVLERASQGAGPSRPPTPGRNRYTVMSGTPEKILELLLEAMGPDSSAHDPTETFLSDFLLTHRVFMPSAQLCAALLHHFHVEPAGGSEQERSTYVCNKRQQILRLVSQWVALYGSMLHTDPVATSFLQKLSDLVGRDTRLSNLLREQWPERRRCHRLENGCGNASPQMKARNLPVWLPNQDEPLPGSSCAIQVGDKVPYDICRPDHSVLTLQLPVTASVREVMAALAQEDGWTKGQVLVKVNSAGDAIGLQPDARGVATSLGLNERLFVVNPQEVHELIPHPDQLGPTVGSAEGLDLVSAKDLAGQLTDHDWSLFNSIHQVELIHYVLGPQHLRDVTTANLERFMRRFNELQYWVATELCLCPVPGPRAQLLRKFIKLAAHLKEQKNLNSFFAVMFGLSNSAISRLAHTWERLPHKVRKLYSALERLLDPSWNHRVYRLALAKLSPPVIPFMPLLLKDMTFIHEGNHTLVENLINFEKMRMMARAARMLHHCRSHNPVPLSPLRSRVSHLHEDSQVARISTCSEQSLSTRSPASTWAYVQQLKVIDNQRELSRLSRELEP

[4] = […] solubility of the compound in water after 24 hrs by HPLC analysis; type: physicochemical; settings: for solubility: buffer, 24 h
[5] = […] solubility of the compound in ethanol after 24 hrs by HPLC analysis; type: physicochemical
Method in brief: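 10–15 mg of solid added to 0.1–0.6 mL ethanol, shaken 24 h at 25 °C, then centrifuged and filtered. Supernatant (5 μL) injected on C18 reverse-phase HPLC with UV detection at 270 and 254 nm. Quantified by one-point calibration against standards of known concentration.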

[6] = target: T3, Rap guanine nucleotide exchange factor 3; experiment: Antagonist activity at EPAC1 (unknown origin) assessed as cAMP-induced guanine nucleotide exchange factor activity

Row | IC50 [1] | SMILES | IC50 ([1]; read-out: IC50) [µM] | Ratio IC50 [2] | IC50 [3] [µM] | also measured
1 |  | N#C/C(=N\Nc1cccc(Cl)c1)C(=O)c1cc(C2CCCCC2)on1 | 11.3 | 2.8 |  | 
2 | Not Active | Cc1cc(NC(=O)/C(C#N)=N/Nc2cccc(Cl)c2)no1 |  |  |  | 
3 |  | N#C/C(=N\Nc1cccc(Cl)c1)C(=O)c1cc(C2CC2)on1 | 60 |  |  | 
4 |  | CC(C)(C)c1cc(C(=O)/C(C#N)=N/Nc2cc(F)cc(Cl)c2)no1 | 2.5 | 12.8 | 11.6 | 
5 |  | CC(C)(C)c1cc(C(=O)/C(C#N)=N/Nc2cccc(Cl)c2Cl)no1 |  | 0.9 |  | 
6 |  | CC(C)(C)c1cc(C(=O)/C(C#N)=N/Nc2ccccc2)no1 |  | 0.5 |  | 
7 |  | CC(C)(C)c1cc(C(=O)/C(C#N)=N/Nc2cccc([N+](=O)[O-])c2)no1 | 31.3 | 1 |  | 
8 | Not Active | N#C/C(=N\Nc1cc(Cl)c(Cl)c(Cl)c1)C(=O)c1cc(-c2ccccc2)on1 |  |  |  | 
9 | Not Active | CC(C)(C)c1cc(C(=O)/C(C#N)=N/Nc2cccc(CO)c2)no1 |  |  |  | 
10 |  | CC(C)(C)c1cc(C(=O)/C(C#N)=N/Nc2ccc(F)c(Cl)c2)no1 | 2.7 | 11.9 | 7.8 | solubility [4]: 0.2368 mM (≈ 82.6 µg/mL); solubility at 24 h [5]: 23.5 mM (≈ 8200 µg/mL)
11 |  | CC(C)(C)c1cc(C(=O)/C(C#N)=N/Nc2ccc(Cl)c(F)c2)no1 | 4.3 | 7.4 |  | 
12 | Not Active | CC(=O)c1cccc(N/N=C(\C#N)C(=O)c2cc(C(C)(C)C)on2)c1 |  |  |  | 
13 |  | CC(C)(C)c1cc(C(=O)/C(C#N)=N/Nc2cc(F)cc(F)c2)no1 | 5.3 | 6 |  | 
14 |  | CC(C)(C)c1cc(C(=O)/C(C#N)=N/Nc2cccc(Cl)c2)no1 |  |  | 10.8 | IC50 [6]: 10.8 µM; solubility at 24 h ([4]; water): 0.018 mM (≈ 5.95 µg/mL); solubility at 24 h [5]: 45.3 mM (≈ 15000 µg/mL)
15 |  | CC(C)(C)c1cc(C(=O)/C(C#N)=N/Nc2ccc(Cl)cc2)no1 |  | 1.2 |  | 
16 |  | CC(C)(C)c1cc(C(=O)/C(C#N)=N/Nc2cc(F)c(F)c(F)c2)no1 |  |  | 8.9 | solubility [4]: 0.216 mM (≈ 75.7 µg/mL); solubility at 24 h [5]: 81.6 mM (≈ 28600 µg/mL)
17 |  | CC(C)(C)c1cc(C(=O)/C(C#N)=N/Nc2ccc(Cl)c(C(F)(F)F)c2)no1 |  |  | 9.7 | 
18 |  | CC(C)(C)c1cc(C(=O)/C(C#N)=N/Nc2cc(C(F)(F)F)cc(C(F)(F)F)c2)no1 | 6.4 |  | 5.7 | solubility [4]: 0.968 mM (≈ 418 µg/mL); solubility at 24 h [5]: > 347 mM
19 | Not Active | CC(C)(C)c1cc(NC(=O)c2cccc(Cl)c2)no1 |  |  |  | 

Row | IC50 [1] | SMILES | IC50 ([1]; read-out: IC50) [µM] | Ratio IC50 [2] | IC50 [3] [µM] | also measured
20 |  | CC(C)(C)c1cc(C(=O)/C(C#N)=N/Nc2ccccc2Cl)no1 |  | 1.1 |  | 
21 | Not Active | CC(C)(C)c1cc(C(=O)N/N=C/c2cccc(Cl)c2)no1 |  |  |  | 
22 |  | CC(C)(C)c1cc(C(=O)/C(C#N)=N/Nc2ccc(Cl)c(Cl)c2)no1 |  | 10.7 |  | 
23 |  | CC(C)(C)c1cc(C(=O)/C(C#N)=N/Nc2cc(Cl)ccc2Cl)no1 |  | 4.4 |  | 
24 | Not Active | CC(C)(C)c1cc(-c2n[nH]c(N)c2/N=N/c2cccc(Cl)c2)no1 |  |  |  | 
25 | Not Active | CC(C)(C)c1cc(NC(=O)/C(C#N)=N/Nc2cccc(Cl)c2)no1 |  |  |  | 
26 | Not Active | CC(C)(C)c1cc(C(=O)Nc2cccc(Cl)c2)no1 |  |  |  | 
27 |  | CC(C)(C)c1cc(C(=O)/C(C#N)=N/Nc2ccc(C(F)(F)F)c(Cl)c2)no1 |  |  | 4.3 | 
28 |  | N#C/C(=N\Nc1cc(Cl)c(Cl)c(Cl)c1)C(=O)c1cc(C2CCCCC2)on1 |  |  | 4 | solubility [4]: 0.0237 mM (≈ 10.1 µg/mL); solubility at 24 h [5]: 8.5 mM (≈ 3620 µg/mL)
29 |  | N#C/C(=N\Nc1cc(Cl)cc(Cl)c1)C(=O)c1cc(C2CCCCC2)on1 |  |  | 2.6 | 
30 | Not Active | CC(C)(C)c1cc(NC(=O)Nc2cccc(Cl)c2)no1 |  |  |  | 
31 |  | CC(C)(C)c1cc(C(=O)/C(C#N)=N/Nc2cc(Cl)cc(C(F)(F)F)c2)no1 | 1.6 |  | 5.7 | solubility at 24 h [5]: 36.6 mM (≈ 14600 µg/mL)
32 |  | CC(C)(C)c1cc(C(=O)/C(C#N)=N/Nc2cccc(C#N)c2)no1 | 67.8 |  |  | 
33 |  | CCOC(=O)c1cccc(N/N=C(\C#N)C(=O)c2cc(C(C)(C)C)on2)c1 | 71.4 |  |  | 
34 |  | N#C/C(=N\Nc1cc(Cl)c(Cl)c(Cl)c1)C(=O)c1cc(C2CC2)on1 |  |  | 4.1 | 
35 | Not Active | Cc1cc(C(=O)/C(C#N)=N/Nc2cccc(Cl)c2)no1 |  |  |  | 
36 |  | CC(C)(C)c1cc(C(=O)/C(C#N)=N/Nc2cc(Cl)c(Cl)c(Cl)c2)no1 | 0.9 |  | 2.4 | solubility [4]: 0.0318 mM (≈ 12.7 µg/mL); solubility at 24 h [5]: 10.9 mM (≈ 4360 µg/mL)
37 |  | CC(C)(C)c1cc(C(=O)/C(C#N)=N/Nc2cc(Cl)cc(Cl)c2)no1 |  | 16.8 |  | 
38 | Not Active | COc1cccc(N/N=C(\C#N)C(=O)c2cc(C(C)(C)C)on2)c1 |  |  |  | 

Row | SMILES | IC50 [1] | IC50 ([1]; read-out: IC50) [µM] | Ratio IC50 [2] | IC50 [3] [µM] | also measured
39 | N#C/C(=N\Nc1cccc(Cl)c1)C(=O)c1cc(-c2ccccc2)on1 | Not Active |  |  |  | 

From ChEMBL document CHEMBL3593245 (J Med Chem, 2015)
